# Assay: Toxicity liver stage against HepG2, at 10uM
# Type: cell-based
# Set-up: test concentration 10 uM, cell line HepG2-A16-CD81EGFP
# Conditions: human, HepG2-A16-CD81EGFP cells; read-out: INHIBITION
# Method in brief: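 Uninfected HepG2-A16-CD81EGFP cells, 3 × 10^3 per well, 1536-well, plated on prespotted compound at 10 μM final, parasite-free screening media added to match infected plates; puromycin 10 μM positive, DMSO 0.5% negative; run in parallel with 48 h PbLuc assay at 37 °C, 5% CO2; viability by CellTiter-Glo luminescence, normalized to controls.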
row,SMILES,cytotoxicity at 10 µM
1,O=C(O)C[C@@H]1CCN(C(=O)c2cccs2)C[C@@H]1CCN1CCCCC1,2.4%
2,COc1ccc(Cl)cc1Nc1nc(N)c(C(C)=O)s1,2.52%
3,Cn1cc(NC(=O)CNC(=O)N2CCN(c3ccc(F)cc3)CC2)cn1,2.27%
4,CC(C)n1nc(O)c2c1NC(=O)CSC2c1cnn(C)c1 (configuration not stated),-5.28%
5,COCCn1ccc2c(NC(=O)c3n[nH]c4c3CCC4)cccc21,-1.6%
6,CCS(=O)(=O)N1CC(c2nc(-c3cccs3)no2)C1,-7.3%
7,CCOc1ccccc1NC(=O)NCC(C)(O)CCSC (configuration not stated),-6.14%
8,CC(C)COCC1CN(Cc2ccoc2)Cc2ncn(C)c21 (configuration not stated),4.53%
9,CS(=O)(=O)N1CCc2nc(NC(=O)Nc3c(F)cccc3F)sc2C1,-10.4%
10,CCC(=O)N1CCC(c2nc3ccc(NC(C)C)cn3n2)CC1,-10.2%
11,CCC(CCNC(=O)c1cc(C2CC2)nc2c1cnn2C)n1cccn1 (configuration not stated),2.04%
12,COCC(=O)N1CCC(c2c(C(=O)N(C)C)sc3ncccc23)C1 (configuration not stated),1.55%
13,O=C(c1cccnc1)N1CCCC(c2ccnc3nccn23)C1 (configuration not stated),6.2%
14,CC(C)(C)c1nc(CN(Cc2ccccc2Cl)C2CCCC2)no1,3.25%
15,CCc1ncc2c(n1)CN(CC1CCCCO1)CC2 (configuration not stated),-21.1%
16,Cc1ccc(CC(=O)NCC(O)c2ccc(Cl)cc2Cl)cn1 (configuration not stated),-10.1%
17,CC(C(=O)NC(C)(C)C)S(=O)(=O)Cc1noc(C(C)(C)C)n1 (configuration not stated),-10.8%
18,COc1ccccc1CC1CCCN1C(=O)c1cn[nH]c1C (configuration not stated),0.58%
19,Cc1ccc(NC(=O)N2CC[C@@H](O)C2)c(-c2nc(C3CC3)no2)c1,-4.16%
20,O=S(=O)(c1ccc(Cl)s1)N1CCCn2ncnc21,-3.06%
21,CCOCC(=O)N(C)Cc1nc(C(F)(F)F)cs1,2.49%

row,SMILES,cytotoxicity at 10 µM
1,O=C(N1CCN(c2ccccc2O)CC1)C1(O)Cc2ccccc2C1,0.0894%
2,COC1CCN(CCNC(=O)C2CCCCC2)CC1,0.545%
3,O=C(COC1CCCC1)N1CCCN(c2ncccn2)CC1,15.9%
4,COc1ncccc1NC(=O)N1CCCC1c1cc(C)no1 (configuration not stated),-9.66%
5,O=C(Cc1csc(-c2ncccn2)n1)N1CCN2CCCCC2C1 (configuration not stated),7.94%
6,Cc1ccsc1CNCc1c(C(C)C)nn(C)c1N1CCOCC1,8.42%
7,COc1ccccc1C(=O)Nc1c(C)cnn1CC1CC1,-3.47%
8,O=C(CCc1ccccn1)NCC(O)c1ccc(Cl)cc1Cl (configuration not stated),8.54%
9,Cn1cc(CNCCNC(=O)Cc2ccccc2)c(-c2cccnc2)n1,13.1%
10,COCc1cccc(NC(=O)N(C)Cc2ncc(C)c(OC)c2C)c1,-1.01%
11,NS(=O)(=O)c1cnc(NCC2(c3ccccc3)CCC2)s1,-4.88%
12,OCCN(Cc1nc(-c2ccc3c(c2)OCO3)no1)CC1CC1,8.37%
13,CC(NCc1cccc(S(=O)(=O)N(C)C)c1)c1ccccn1 (configuration not stated),-10.5%
14,CN1CCC(CNC(=O)c2ccc3cccc(Cl)c3n2)C1 (configuration not stated),-8.93%
15,CCc1noc(CN(CC)Cc2cc3ccc(C)cc3[nH]c2=O)n1,0.417%
16,COC(=O)C1C=CCN1C(=O)c1cc(COc2ccccc2)[nH]n1 (configuration not stated),-4.45%
17,Cc1nc(O)cc(C2CCN(C(=O)c3[nH]nc4c3CC(C)CC4)CC2)n1 (configuration not stated),3.06%
18,CCN(CC)C(=O)c1ccc(Cl)c(NC(=O)c2cc[nH]n2)c1,7.86%
19,CCn1cc(CN2CCCC(c3[nH]ncc3-c3ccc(F)cc3)C2)cn1 (configuration not stated),1.63%
20,CC(C)C(=O)N1CCC(CNc2nc(C(C)C)nc3c2cnn3C)CC1,-4.25%
21,COCC[C@]1(O)CCN(C(=O)C2CCN(C3CCCC3)CC2)C[C@H]1C,-0.292%

row,SMILES,cytotoxicity at 10 µM
1,O=C(NC1CC1)C1CNCCN1C(=O)COc1ccc2c(c1)OCO2 (configuration not stated),-1.74%
2,CC(C)C1CN(C(=O)c2cc(=O)[nH]c(=O)[nH]2)CCC(=O)N1CC1CC1 (configuration not stated),1.08%
3,CCc1cc(NCCN2CCNC2=O)n2nccc2n1,-3.04%
4,CCn1c(CC2CCN(C(=O)C3COCCO3)CC2)nn(C)c1=O (configuration not stated),-0.525%
5,Cc1cc(N2CCC3(CC2)C(C(=O)O)CC(=O)N3C)nc2ccccc12 (configuration not stated),-1.6%
6,Cn1c(CN2CCOCC2)nnc1C1CCCN(CC(N)=O)C1 (configuration not stated),5.23%
7,O=C1NC(C(=O)NCc2cccnc2Oc2ccc(F)cc2F)CO1 (configuration not stated),-1.32%
8,CC(c1ccccn1)N(C)Cc1cccc(C(=O)Nc2nccn2C)c1 (configuration not stated),14.6%
9,CC(Nc1nc(-c2ccccc2)nc2c1CCNCC2)c1nccs1 (configuration not stated),2.49%
10,O=C(COc1ccc2cccnc2c1)N1CCN[C@H]2CS(=O)(=O)C[C@H]21,7.98%
11,Nc1ccnc(C(=O)N2CCCC3(CCC(=O)N(C4CCCC4)C3)C2)c1 (configuration not stated),-19.8%
12,COc1cccc(-c2cc(NCC(=O)O)nc3[nH]ccc23)n1,8.09%
13,Cc1cc(N(C)CCN(C)C)n2nc(C)cc2n1,7.77%
14,CSc1cccc(CN(C)C(=O)c2ccc(C3CCCNC3)cc2)c1 (configuration not stated),-3.07%
15,CCn1c(N)nc2cc(C(=O)NCCc3ccccc3C)cnc21,-10.8%
16,CC(C(=O)Nc1ccc(N2CCCC2)nc1)n1cccn1 (configuration not stated),-17.1%
17,CCC(NC(=O)C1CC1)c1ccccc1OCC(=O)N1CCCC1 (configuration not stated),-9.16%
18,CN1CCCC1CNC(=O)CCCOc1cccc(Br)c1 (configuration not stated),-11.3%
19,O=C(CCCc1ccccn1)N1CCCC(n2cccn2)C1 (configuration not stated),-10.7%
20,CN1CCC(N(C)C(=O)c2cnc3c(cnn3C3CCCC3)c2)CC1,-26.9%
21,O=C(c1ccc(-n2cnnc2)cc1)N1CCCC(n2ccnc2)C1 (configuration not stated),-10.7%

row,SMILES,cytotoxicity at 10 µM
1,CCOCC(O)CN1CCN(C(=O)c2cccc(CC#N)c2)CC1 (configuration not stated),-16.4%
2,COc1c(C)cnc(CN2CCOC(CNc3cccnn3)C2)c1C (configuration not stated),-10.5%
3,Cc1cnc(CN2CCCC2c2noc(C(C)C)n2)cn1 (configuration not stated),-15.1%
4,CC(C(=O)NCc1ccc(N2CCCCC2)nc1)S(C)(=O)=O (configuration not stated),-8.81%
5,c1ccc2oc(CCCN3CCCC3c3noc(C4CC4)n3)nc2c1 (configuration not stated),-13.5%
6,Cn1nc2c(cc1=O)CN(Cc1coc(-c3cccc(F)c3)n1)CC2,-12.6%
7,O=C(c1cc2cc(I)ccc2[nH]1)N1CCC(Nc2cccnn2)CC1,-8.12%
8,Cc1cnc(CN(C)C2CCN(CCc3ccccn3)CC2)cn1,-12.1%
9,COCCN1CCN(CCS(=O)(=O)C(F)(F)F)CC1C (configuration not stated),-5.77%
10,Cc1cnn(CC2CCCN2Cc2nnc(Cc3ccccc3)o2)c1 (configuration not stated),-11.7%
11,Cc1ccc(C(=O)N2CCN(Cc3ccsc3)CC2)n1C,0.914%
12,CCc1nc(C2CCCN2C(=O)c2cc(C3CC3)[nH]n2)no1 (configuration not stated),1.03%
13,CCOCCN1CCCC(c2cc(C(N)=O)[nH]n2)C1 (configuration not stated),3.78%
14,Cc1cnn(CC2CCCCN2C(=O)c2cc(C(N)=O)cs2)c1 (configuration not stated),2.02%
15,O=C1NC2(CCN(C(=O)N3CCOCC3)CC2)CC1c1cccnc1 (configuration not stated),-128%
16,CNC(=O)CN1CC[C@H]2CN(C(=O)c3cccn3C)C[C@H]2C1,2.31%
17,O=C(NCc1ccco1)[C@H]1C[C@@H]2CCN(c3ncccn3)C[C@H]2O1,7.1%
18,CC(=O)N1CCC(c2nc3ccc(NC4CCC4)cn3n2)CC1,-107%
19,CSc1nc(N)cc(N2C[C@H]3CC[C@@H](C2)N(Cc2cscn2)C3=O)n1,-12%
